ChEMBL document CHEMBL1129055, “Synthesis, in vitro antiviral evaluation, and stability studies of bis(S-acyl-2-thioethyl) ester derivatives of 9-[2-(phosphonomethoxy)ethyl]adenine (PMEA) as potential PMEA prodrugs with improved oral bioavailability” (J Med Chem, 1996)
Values belong to the molecule of their own block, whether it stands above or below them.

How the values were obtained:
[1] = Half-life in culture medium.; type: ADME
[2] = Partition coefficient (logP); type: physicochemical; conditions: octanol/water
Method in brief: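 Octanol/water partition coefficient (logP) determined by HPLC using a microscale method adapted from earlier work on nucleoside analogues.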

CEM-SS [3] = experiment: (§1) Compound was tested for antiviral activity against the CEM-SS cell lines infected with HIV-1.; type: functional, cell-based; conditions: Homo sapiens
Method in brief: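 CEM-SS cells infected with 100 TCID50 HIV-LAI for 30 min, unbound virus removed by two washes, then cultured 5 days with graded compound concentrations. Virus production quantified as reverse transcriptase activity in culture supernatant. EC50 derived from median effect plot of dose-effect data.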

CEM-SS [4] = experiment: as §1; type: functional; conditions: Homo sapiens
MRC5 [5] = experiment: Compound was tested for antiviral activity against the MRC-5 cells infected with HSV-2.; type: functional, cell-based; conditions: Homo sapiens
Method in brief: (§2)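 Confluent cells in MEM with 5% FBS infected with 100 CCID50 virus (HSV-1 strain F or HSV-2 strain G) for 1 h at 37 °C, then exposed to compound from 1 mM to 1 uM. Cytopathic effect scored daily. EC50 is the concentration that reduces CPE by 50% once CPE is complete in untreated infected controls.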

MT4 [6] = experiment: (§3) Compound was tested for antiviral activity against the MT-4 cell lines infected with HIV-1.; type: functional, cell-based; conditions: Homo sapiens
Method in brief: (§4)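 MT-4 cells infected with 50 TCID50 HIV-1 IIIB for 30 min, washed twice, then cultured 5 days with graded compound concentrations. Protection from virus-induced cytopathogenicity read by MTT reduction to formazan. EC50 taken from median effect plot of dose-effect data.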

MT4 [7] = experiment: as §3; type: functional; conditions: Homo sapiens; method in brief: as §4
MRC5 [8] = experiment: (§5) Compound was tested for antiviral activity against the MRC-5 cells infected with HSV-1.; type: functional; conditions: Homo sapiens; method in brief: as §2
MRC5 [9] = experiment: as §5; type: functional, cell-based; conditions: Homo sapiens; method in brief: as §2
Vero [10] = experiment: (§6) Compound was tested for antiviral activity against the Vero cells infected with HSV-1.; type: functional, cell-based; conditions: Chlorocebus sabaeus; method in brief: as §2
Vero [11] = experiment: as §6; type: functional; conditions: Chlorocebus sabaeus
Vero [12] = experiment: Compound was tested for antiviral activity against the Vero cells infected with HSV-2; type: functional, cell-based; conditions: Chlorocebus sabaeus; method in brief: as §2
[13] = Percent decomposition in water at specified pH 7.2; conditions: buffer
[14] = Half-life in RPMI1640 medium.; type: ADME

Compound: Nc1ncnc2c1ncn2CCOCP(=O)(OCCSC(=O)c1ccccc1)OCCSC(=O)c1ccccc1
- half-life [1]: 25.7 h
- logP ([2]; read-out: logP): 3.93
- EC50 (CEM-SS [3]): 0.05 µM
- CC50 (CEM-SS [4]): 3.9 µM
- EC50 (MRC5 [5]): 4.75 µM
- EC50 (MT4 [6]): 0.41 µM
- CC50 (MT4 [7]): 2.4 µM
- CC50 (MRC5 [8]): 18.7 µM
- EC50 (MRC5 [9]): 3.48 µM
- EC50 (Vero [10]): 2.56 µM
- CC50 (Vero [11]): 12.7 µM
- EC50 (Vero [12]): 2.89 µM
- percent decomposition [13]: 1.7%

- half-life [1]: 28.8 h
Compound: CC(C)C(=O)SCCOP(=O)(O)COCCn1cnc2c(N)ncnc21

Compound: CC(=O)SCCOP(=O)(COCCn1cnc2c(N)ncnc21)OCCSC(C)=O
- half-life [14]: > 24 h
- half-life [1]: 3.7 h
- logP ([2]; read-out: logP): 0.32
- EC50 (CEM-SS [3]): 0.1 µM
- CC50 (CEM-SS [4]): 23 µM
- EC50 (MRC5 [5]): 8.9 µM
- EC50 (MT4 [6]): 1.1 µM
- CC50 (MT4 [7]): 7.6 µM
- CC50 (MRC5 [8]): 148 µM
- EC50 (MRC5 [9]): 12.6 µM
- EC50 (Vero [10]): 14.2 µM
- CC50 (Vero [11]): 126 µM
- EC50 (Vero [12]): 10.2 µM
- percent decomposition [13]: 4%

Compound: CC(C)(C)C(=O)SCCOP(=O)(COCCn1cnc2c(N)ncnc21)OCCSC(=O)C(C)(C)C
- half-life [1]: 81.6 h
- logP ([2]; read-out: logP): 3.41
- EC50 (CEM-SS [3]): 0.03 µM
- CC50 (CEM-SS [4]): 5.8 µM
- EC50 (MRC5 [5]): 0.97 µM
- EC50 (MT4 [6]): 0.65 µM
- CC50 (MT4 [7]): 15 µM
- CC50 (MRC5 [8]): 48.5 µM
- EC50 (MRC5 [9]): 1.43 µM
- EC50 (Vero [10]): 1.07 µM
- CC50 (Vero [11]): 36.8 µM
- EC50 (Vero [12]): 1.12 µM
- percent decomposition [13]: 3%

- half-life [1]: 64.8 h
Compound: Nc1ncnc2c1ncn2CCOCP(=O)(O)OCCSC(=O)c1ccccc1

Compound: Nc1ncnc2c1ncn2CCOCP(=O)(O)O [ADEFOVIR]
- logP [2]: -4.11
- EC50 (CEM-SS [3]): 0.42 µM
- CC50 (CEM-SS [4]): > 10 µM
- EC50 (MRC5 [5]): 33.5 µM
- EC50 (MT4 [6]): > 10 µM
- CC50 (MT4 [7]): > 10 µM
- CC50 (MRC5 [8]): > 100 µM
- EC50 (MRC5 [9]): 29.7 µM
- EC50 (Vero [10]): 38.5 µM
- CC50 (Vero [11]): > 100 µM
- EC50 (Vero [12]): 32.7 µM

Compound: Nc1ncnc2c1ncn2CCOCP(=O)(OCCSSCCO)OCCSSCCO
- half-life [14]: > 24 h
- half-life [1]: 38.4 h
- logP ([2]; read-out: logP): 0.21
- EC50 (CEM-SS [3]): 2 µM
- CC50 (CEM-SS [4]): 67 µM
- EC50 (MRC5 [5]): 26.5 µM
- EC50 (MT4 [6]): 6.9 µM
- CC50 (MT4 [7]): 50 µM
- CC50 (MRC5 [8]): > 100 µM
- EC50 (MRC5 [9]): 32.3 µM
- EC50 (Vero [10]): 22.3 µM
- CC50 (Vero [11]): > 100 µM
- EC50 (Vero [12]): 27.4 µM
- percent decomposition [13]: 13.9%

- half-life [1]: 230 h
Compound: CC(C)(C)C(=O)SCCOP(=O)(O)COCCn1cnc2c(N)ncnc21

Compound: CC(C)(C)C(=O)OCOP(=O)(COCCn1cnc2c(N)ncnc21)OCOC(=O)C(C)(C)C [ADEFOVIR DIPIVOXIL]
- half-life [14]: 5 h
- half-life [1]: 5 h
- logP ([2]; read-out: logP): 2.48
- EC50 (CEM-SS [3]): 0.04 µM
- CC50 (CEM-SS [4]): 4.4 µM
- EC50 (MRC5 [5]): 0.91 µM
- EC50 (MT4 [6]): 0.08 µM
- CC50 (MT4 [7]): 0.74 µM
- CC50 (MRC5 [8]): 15.7 µM
- EC50 (MRC5 [9]): 1.23 µM
- EC50 (Vero [10]): 0.87 µM
- CC50 (Vero [11]): 22.6 µM
- EC50 (Vero [12]): 1.15 µM
- percent decomposition [13]: 32.7%

Compound: CC(C)C(=O)SCCOP(=O)(COCCn1cnc2c(N)ncnc21)OCCSC(=O)C(C)C
- half-life [1]: 8.3 h
- logP ([2]; read-out: logP): 2.31
- EC50 (CEM-SS [3]): 0.09 µM
- CC50 (CEM-SS [4]): 13 µM
- EC50 (MRC5 [5]): 1.2 µM
- EC50 (MT4 [6]): 0.51 µM
- CC50 (MT4 [7]): 3.8 µM
- CC50 (MRC5 [8]): 30.2 µM
- EC50 (MRC5 [9]): 1.69 µM
- EC50 (Vero [10]): 1.35 µM
- CC50 (Vero [11]): 23 µM
- EC50 (Vero [12]): 1.14 µM
- percent decomposition [13]: 1.6%

- half-life [1]: 19.2 h
Compound: CC(=O)SCCOP(=O)(O)COCCn1cnc2c(N)ncnc21
